≈ marks a conversion by molar mass, not a printed value. Calls of active or inactive are those of the source. The rule behind the calls is not given here.
Columns and labels:
HepG2 [1] = test: Cytotoxicity against human HepG2 cells after 24 hrs by MTT assay; type: functional, cell-based
Summary of the method: (§1)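 Cells grown in DMEM with 10% heat-inactivated FBS, penicillin and streptomycin at 37 °C, 5% CO2. Seeded 5×10^4 cells per well and treated 24 h after seeding. Samples dissolved in DMSO and diluted in medium, final DMSO under 0.1% (v/v). After 24 h exposure, MTT (0.5 mg mL-1) was added for 4 h at 37 °C and absorbance read at 490 nm. Inhibition % = (1 − ODsample/ODcontrol)×100, run in triplicate.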

Bel-7402 [2] = test: Cytotoxicity against human Bel7402 cells after 24 hrs by MTT assay; type: functional, cell-based; summary of the method: as §1
A549 [3] = test: Cytotoxicity against human A549 cells after 24 hrs by MTT assay; type: functional, cell-based; summary of the method: as §1
MCF7 [4] = test: Cytotoxicity against human MCF7 cells after 24 hrs by MTT assay; type: functional, cell-based; summary of the method: as §1
HepG2 [5] = test: Cytotoxicity against human HepG2 cells assessed as inhibition of cell proliferation at 100 ug/ml after 24 hrs by MTT assay relative to control; type: functional
Summary of the method: (§2)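 Cells (from the CAS cell bank) were grown in DMEM with 10% heat-inactivated FBS, penicillin and streptomycin at 37 °C under 5% CO2. They were seeded at 5×10^4 cells/well and treated 24 h later. Samples were dissolved in DMSO and diluted in medium (final DMSO <0.1%) for 24 h. MTT (0.5 mg/mL) was added for 4 h at 37 °C and A490 read. Inhibition = (1 − OD sample/OD control)×100, in triplicate.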

Bel-7402 [6] = test: Cytotoxicity against human Bel7402 cells assessed as inhibition of cell proliferation at 100 ug/ml after 24 hrs by MTT assay relative to control; type: functional; conditions: for inhibition at 100 µg/mL: Bel-7402, 24 h; summary of the method: as §1
A549 [7] = test: Cytotoxicity against human A549 cells assessed as inhibition of cell proliferation at 100 ug/ml after 24 hrs by MTT assay relative to control; type: functional; summary of the method: as §2
MCF7 [8] = test: Cytotoxicity against human MCF7 cells assessed as inhibition of cell proliferation at 100 ug/ml after 24 hrs by MTT assay relative to control; type: functional; summary of the method: as §2
MCF7 [9] = test: Induction of morphological changes in human MCF7 cells after 24 hrs by phase contrast microscopic method; type: functional, cell-based
Summary of the method: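 MCF-7 cells were kept in DMEM with 10% heat-inactivated FBS at 37 °C, 5% CO2, exposed to compound for 24 h, then examined for morphological changes by phase-contrast microscopy.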

SMILES	Activity (HepG2 [1])	IC50 (HepG2 [1]; HepG2, 24 h) [µg/mL]	Activity (Bel-7402 [2])	IC50 (Bel-7402 [2]; Bel-7402, 24 h) [µg/mL]	Activity (A549 [3])	IC50 (A549 [3]; A549, 24 h) [µg/mL]	Activity (MCF7 [4])	IC50 (MCF7 [4]; MCF7, 24 h) [µg/mL]	inhibition at 100 µg/mL (HepG2 [5]; HepG2, 24 h) [%]	inhibition at 100 µg/mL (Bel-7402 [6]) [%]	inhibition at 100 µg/mL (A549 [7]; A549, 24 h) [%]	inhibition at 100 µg/mL (MCF7 [8]; MCF7, 24 h) [%]	Activity (MCF7 [9])	inhibition (HepG2 [5])	inhibition (Bel-7402 [6])	inhibition (A549 [7])	inhibition (MCF7 [8])
C[C@@H]1CC[C@]2(C(=O)O)CC[C@]3(C)C(=CC[C@@H]4[C@@]5(C)C[C@@H](O)[C@H](O)C(C)(C)[C@@H]5CC[C@]43C)[C@@H]2[C@]1(C)O [TOMENTIC ACID]	Dose-dependent effect	40.6 (≈ 83 µM)	Dose-dependent effect	54.2 (≈ 111 µM)	Dose-dependent effect	62.4 (≈ 128 µM)	Dose-dependent effect	24.2 (≈ 49.6 µM)	82.8	80.2	72.4	91.8	Active				
O=c1[nH]cc(F)c(=O)[nH]1														Active	Active	Active	Active
CC1(C)CC[C@]2(C(=O)O)CC[C@]3(C)C(=CC[C@@H]4[C@@]5(C)CC[C@H](O)C(C)(C)[C@@H]5CC[C@]43C)[C@@H]2C1 [OLEANOLIC_ACID]	Dose-dependent effect		Dose-dependent effect		Dose-dependent effect		Dose-dependent effect			55.2							
C[C@@]12CCC[C@@](C)(C(=O)O)[C@H]1CC[C@@]13C[C@@H](CC[C@H]12)[C@](O)(CO)C3	Dose-dependent effect		Dose-dependent effect		Dose-dependent effect		Dose-dependent effect										
CC[C@H](CC[C@@H](C)[C@H]1CC[C@H]2[C@@H]3CC=C4C[C@@H](O[C@@H]5O[C@H](CO)[C@@H](O)[C@H](O)[C@H]5O)CC[C@]4(C)[C@H]3CC[C@]12C)C(C)C	Dose-dependent effect		Dose-dependent effect		Dose-dependent effect		Dose-dependent effect										

From ChEMBL document CHEMBL4261545, “Extraction of antioxidant and antiproliferative ingredients from fruits of Rubus chingii Hu by active tracking guidance” (Medchemcomm, 2017)
